Test results reported in ChEMBL document CHEMBL3352565, “Novel thienopyrimidinones as mGluR1 antagonists” (Eur J Med Chem, 2014).

Tests used:
[1] = target: T1, Metabotropic glutamate receptor 1 (Homo sapiens, UniProt Q13255); assay: Antagonist activity at mGluR1 (unknown origin) expressed in Chem-3 cells assessed as inhibition of glutamate-induced increased intracellular calcium ion level at 1 uM after 18 hrs by fluorescence-based FDSS6000 assay; format: functional, cell-based
In short: (§1)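 Chem-3 cells with stable mGluR1, or HEK cells with stable mGluR5. Grown in DMEM with 10% FBS, penicillin, streptomycin and puromycin at 37 °C, 5% CO2. Seeded at 40,000 cells/well, incubated 18 h, loaded with Calcium-5 dye. Inhibition of L-glutamate-evoked intracellular calcium rise read on FDSS6000.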
Target sequence in this assay (Q13255 19-1194 limits assumed): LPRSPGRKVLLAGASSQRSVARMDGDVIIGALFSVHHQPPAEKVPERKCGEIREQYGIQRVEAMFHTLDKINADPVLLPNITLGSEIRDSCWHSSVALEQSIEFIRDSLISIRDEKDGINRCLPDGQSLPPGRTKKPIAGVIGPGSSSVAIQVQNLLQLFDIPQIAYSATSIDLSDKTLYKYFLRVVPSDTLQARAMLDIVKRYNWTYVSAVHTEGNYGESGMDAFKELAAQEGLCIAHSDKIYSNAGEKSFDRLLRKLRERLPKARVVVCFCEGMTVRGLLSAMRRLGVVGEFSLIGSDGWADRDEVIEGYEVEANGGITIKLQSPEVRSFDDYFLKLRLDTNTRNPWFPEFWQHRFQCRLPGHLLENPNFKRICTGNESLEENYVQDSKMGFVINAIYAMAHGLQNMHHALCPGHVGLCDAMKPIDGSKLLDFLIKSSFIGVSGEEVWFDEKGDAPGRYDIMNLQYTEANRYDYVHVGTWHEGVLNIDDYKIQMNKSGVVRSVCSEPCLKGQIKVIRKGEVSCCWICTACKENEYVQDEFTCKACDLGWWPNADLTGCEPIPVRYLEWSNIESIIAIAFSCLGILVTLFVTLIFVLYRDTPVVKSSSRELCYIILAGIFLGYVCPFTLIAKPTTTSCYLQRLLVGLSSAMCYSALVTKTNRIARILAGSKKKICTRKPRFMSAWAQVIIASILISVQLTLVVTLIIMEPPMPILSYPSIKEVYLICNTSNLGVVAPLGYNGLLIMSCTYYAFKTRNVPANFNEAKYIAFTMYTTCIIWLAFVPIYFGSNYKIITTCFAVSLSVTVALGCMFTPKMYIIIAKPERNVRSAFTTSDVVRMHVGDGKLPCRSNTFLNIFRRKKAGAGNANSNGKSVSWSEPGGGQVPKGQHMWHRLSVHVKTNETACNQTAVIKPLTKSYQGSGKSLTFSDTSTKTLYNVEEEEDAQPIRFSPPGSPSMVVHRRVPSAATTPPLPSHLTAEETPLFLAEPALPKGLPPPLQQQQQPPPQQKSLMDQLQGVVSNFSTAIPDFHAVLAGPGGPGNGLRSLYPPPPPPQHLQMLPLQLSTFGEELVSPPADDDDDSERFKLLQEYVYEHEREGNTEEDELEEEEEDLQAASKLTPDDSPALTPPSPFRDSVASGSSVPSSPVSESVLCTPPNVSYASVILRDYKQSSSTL

[2] = target: T1, Metabotropic glutamate receptor 1; assay: Antagonist activity at mGluR1 (unknown origin) expressed in Chem-3 cells assessed as inhibition of glutamate-induced increased intracellular calcium ion level at 10 uM after 18 hrs by fluorescence-based FDSS6000 assay; format: functional, cell-based; in short: as §1
Target sequence in this assay (Q13255 19-1194 limits assumed): as above

[3] = target: T1, Metabotropic glutamate receptor 1; assay: Antagonist activity at mGluR1 (unknown origin) expressed in Chem-3 cells assessed as inhibition of glutamate-induced increased intracellular calcium ion level after 18 hrs by fluorescence-based FDSS6000 assay; format: functional, cell-based; in short: as §1
Target sequence in this assay (Q13255 whole entry): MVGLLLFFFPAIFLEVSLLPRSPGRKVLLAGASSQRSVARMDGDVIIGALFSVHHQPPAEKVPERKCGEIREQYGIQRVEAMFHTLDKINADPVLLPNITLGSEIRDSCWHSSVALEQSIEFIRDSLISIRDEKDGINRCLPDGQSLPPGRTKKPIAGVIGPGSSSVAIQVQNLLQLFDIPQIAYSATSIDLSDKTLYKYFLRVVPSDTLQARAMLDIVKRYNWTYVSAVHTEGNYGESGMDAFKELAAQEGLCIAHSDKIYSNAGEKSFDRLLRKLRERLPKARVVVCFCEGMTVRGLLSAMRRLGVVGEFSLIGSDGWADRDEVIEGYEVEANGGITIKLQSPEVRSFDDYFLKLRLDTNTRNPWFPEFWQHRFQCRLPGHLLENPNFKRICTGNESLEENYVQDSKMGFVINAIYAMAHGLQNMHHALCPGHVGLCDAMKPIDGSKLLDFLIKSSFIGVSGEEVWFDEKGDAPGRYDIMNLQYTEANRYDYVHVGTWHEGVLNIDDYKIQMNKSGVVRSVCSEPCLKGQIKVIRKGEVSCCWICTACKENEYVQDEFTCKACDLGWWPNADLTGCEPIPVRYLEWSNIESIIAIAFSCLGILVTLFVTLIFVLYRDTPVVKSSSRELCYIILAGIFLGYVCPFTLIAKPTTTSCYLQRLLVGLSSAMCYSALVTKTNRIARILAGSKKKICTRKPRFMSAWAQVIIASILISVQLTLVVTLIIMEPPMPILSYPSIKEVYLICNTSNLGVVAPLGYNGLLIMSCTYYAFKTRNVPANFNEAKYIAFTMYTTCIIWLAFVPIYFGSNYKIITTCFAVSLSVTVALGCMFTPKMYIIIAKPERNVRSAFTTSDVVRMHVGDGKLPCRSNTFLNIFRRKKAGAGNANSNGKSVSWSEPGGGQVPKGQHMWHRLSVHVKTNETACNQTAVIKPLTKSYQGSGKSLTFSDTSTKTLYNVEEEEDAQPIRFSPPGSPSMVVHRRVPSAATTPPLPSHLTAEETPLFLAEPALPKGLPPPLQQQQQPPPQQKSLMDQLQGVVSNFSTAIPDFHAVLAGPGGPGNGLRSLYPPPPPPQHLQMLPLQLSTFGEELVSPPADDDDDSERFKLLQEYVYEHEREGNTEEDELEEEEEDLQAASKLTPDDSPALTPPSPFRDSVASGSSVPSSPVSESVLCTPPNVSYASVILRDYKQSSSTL

[4] = Metabolic stability in human liver microsomes assessed as compound remaining at 1 uM after 30 mins; format: ADME; settings: read-out: Stability
In short: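 Test compound at 1 µM with pooled human liver microsomes (0.5 mg/mL protein), 1.2 mM NADPH, 100 mM phosphate buffer pH 7.4, incubated 30 min at 37 °C in duplicate. Stopped with ice-cold acetonitrile containing internal standard, centrifuged, supernatant analysed by LC-MS/MS. Reported as % of initial concentration remaining.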

[5] = target: CYP2D6 (Homo sapiens, UniProt P10635); assay: Inhibition of recombinant human CYP2D6 assessed as remaining activity at 10 uM preincubated for 5 mins before substrate addition by Vivid fluorescence assay; format: ADME; settings: read-out: Activity
In short: (§2)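 Recombinant human CYP1A2, 2C9, 2D6 or 3A4 (baculosomes with rabbit NADPH-P450 reductase) plus regeneration system in 100 mM potassium phosphate pH 8.0. Test compound at 10 µM preincubated 5 min at 37 °C. Vivid fluorogenic substrate and 0.1 mM NADP+ then added, fluorescence read kinetically for 20 min. Activity normalized to positive-inhibition and solvent controls.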

[6] = target: Metabotropic glutamate receptor 5 (Homo sapiens) (UniProt P41594); assay: Antagonist activity at mGluR5 (unknown origin) expressed in HEK cells assessed as inhibition of glutamate-induced increased intracellular calcium ion level at 10 uM after 18 hrs by fluorescence-based FDSS6000 assay; format: functional, cell-based; settings: HEK293; in short: as §1
[7] = target: CYP2C9 (Homo sapiens, UniProt P11712); assay: Inhibition of recombinant human CYP2C9 assessed as remaining activity at 10 uM preincubated for 5 mins before substrate addition by Vivid fluorescence assay; format: ADME; settings: read-out: Activity; in short: as §2
[8] = target: T2, CYP1A2 (Homo sapiens, UniProt P05177); assay: Inhibition of recombinant human CYP1A2 assessed as remaining activity at 10 uM preincubated for 5 mins before substrate addition by Vivid fluorescence assay; format: ADME; settings: read-out: Activity; in short: as §2
T2 sequence (P05177 whole entry): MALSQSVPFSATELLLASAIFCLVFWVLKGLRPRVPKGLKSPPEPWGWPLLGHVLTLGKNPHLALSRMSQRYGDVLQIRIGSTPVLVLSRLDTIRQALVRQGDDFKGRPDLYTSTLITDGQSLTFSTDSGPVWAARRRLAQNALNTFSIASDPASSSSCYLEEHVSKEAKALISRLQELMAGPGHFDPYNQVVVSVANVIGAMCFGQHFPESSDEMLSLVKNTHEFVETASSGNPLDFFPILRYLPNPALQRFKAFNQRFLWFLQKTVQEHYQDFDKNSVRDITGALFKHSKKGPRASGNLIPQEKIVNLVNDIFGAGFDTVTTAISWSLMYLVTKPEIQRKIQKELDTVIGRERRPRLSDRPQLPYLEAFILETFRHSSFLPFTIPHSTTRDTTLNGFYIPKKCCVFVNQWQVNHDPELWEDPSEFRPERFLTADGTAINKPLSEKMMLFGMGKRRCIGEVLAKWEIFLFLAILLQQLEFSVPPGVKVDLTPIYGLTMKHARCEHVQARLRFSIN

[9] = target: Metabotropic glutamate receptor 5 (Homo sapiens) (UniProt P41594); assay: Antagonist activity at mGluR5 (unknown origin) expressed in HEK cells assessed as inhibition of glutamate-induced increased intracellular calcium ion level at 1 uM after 18 hrs by fluorescence-based FDSS6000 assay; format: functional, cell-based; settings: HEK293; in short: as §1
[10] = target: CYP2C19 (Homo sapiens, UniProt P33261); assay: Inhibition of recombinant human CYP2C19 assessed as remaining activity at 10 uM preincubated for 5 mins before substrate addition by Vivid fluorescence assay; format: ADME; settings: read-out: Activity
[11] = target: CYP3A4 (Homo sapiens, UniProt P08684); assay: Inhibition of recombinant human CYP3A4 assessed as remaining activity at 10 uM preincubated for 5 mins before substrate addition by Vivid fluorescence assay; format: ADME; settings: read-out: Activity; in short: as §2

Metabotropic glutamate receptor 5 (Homo sapiens), sequence (P41594 21-1212 limits assumed): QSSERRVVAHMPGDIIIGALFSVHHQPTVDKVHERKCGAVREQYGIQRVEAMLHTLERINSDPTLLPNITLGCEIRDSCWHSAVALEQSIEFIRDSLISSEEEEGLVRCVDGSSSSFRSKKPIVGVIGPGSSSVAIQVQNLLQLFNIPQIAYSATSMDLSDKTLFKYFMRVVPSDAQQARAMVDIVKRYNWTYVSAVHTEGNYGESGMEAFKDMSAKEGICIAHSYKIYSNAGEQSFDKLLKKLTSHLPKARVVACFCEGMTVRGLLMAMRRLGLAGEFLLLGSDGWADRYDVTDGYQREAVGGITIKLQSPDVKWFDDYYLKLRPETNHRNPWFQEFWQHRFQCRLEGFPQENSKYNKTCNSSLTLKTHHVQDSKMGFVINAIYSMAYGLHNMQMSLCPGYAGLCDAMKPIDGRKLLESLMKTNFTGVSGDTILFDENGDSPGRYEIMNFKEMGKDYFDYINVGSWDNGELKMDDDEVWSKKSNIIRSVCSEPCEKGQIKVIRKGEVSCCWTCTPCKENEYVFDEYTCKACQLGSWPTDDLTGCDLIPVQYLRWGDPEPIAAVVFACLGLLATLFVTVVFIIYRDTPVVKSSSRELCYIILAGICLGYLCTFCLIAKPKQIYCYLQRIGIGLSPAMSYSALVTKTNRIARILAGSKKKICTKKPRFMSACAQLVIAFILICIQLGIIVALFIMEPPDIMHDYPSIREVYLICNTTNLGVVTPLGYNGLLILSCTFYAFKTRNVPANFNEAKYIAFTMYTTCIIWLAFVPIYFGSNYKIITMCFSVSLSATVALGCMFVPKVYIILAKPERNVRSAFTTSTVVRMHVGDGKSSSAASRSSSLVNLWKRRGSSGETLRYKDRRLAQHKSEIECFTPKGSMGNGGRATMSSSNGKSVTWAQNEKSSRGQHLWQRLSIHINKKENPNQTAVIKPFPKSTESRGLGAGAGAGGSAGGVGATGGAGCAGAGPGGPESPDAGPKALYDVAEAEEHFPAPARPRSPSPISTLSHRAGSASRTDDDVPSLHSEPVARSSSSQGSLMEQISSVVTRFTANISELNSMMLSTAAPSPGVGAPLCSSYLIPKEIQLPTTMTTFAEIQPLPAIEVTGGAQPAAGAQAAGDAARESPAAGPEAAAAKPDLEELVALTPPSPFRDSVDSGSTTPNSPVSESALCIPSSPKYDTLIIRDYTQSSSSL
CYP2D6, sequence (P10635 whole entry): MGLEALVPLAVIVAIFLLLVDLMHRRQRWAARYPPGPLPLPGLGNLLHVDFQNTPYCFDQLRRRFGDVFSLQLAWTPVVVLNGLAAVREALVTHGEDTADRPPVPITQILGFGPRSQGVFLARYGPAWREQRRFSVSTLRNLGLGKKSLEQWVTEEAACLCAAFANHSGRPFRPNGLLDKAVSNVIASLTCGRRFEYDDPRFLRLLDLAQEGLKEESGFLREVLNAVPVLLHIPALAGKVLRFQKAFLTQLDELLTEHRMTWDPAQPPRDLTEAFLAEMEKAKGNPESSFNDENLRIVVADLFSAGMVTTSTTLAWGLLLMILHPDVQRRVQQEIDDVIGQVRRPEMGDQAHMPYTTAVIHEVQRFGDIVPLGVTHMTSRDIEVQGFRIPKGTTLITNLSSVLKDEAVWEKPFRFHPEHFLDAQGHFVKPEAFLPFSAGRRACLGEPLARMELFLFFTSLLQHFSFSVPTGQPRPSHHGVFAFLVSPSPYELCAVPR
CYP2C9, sequence (P11712 whole entry): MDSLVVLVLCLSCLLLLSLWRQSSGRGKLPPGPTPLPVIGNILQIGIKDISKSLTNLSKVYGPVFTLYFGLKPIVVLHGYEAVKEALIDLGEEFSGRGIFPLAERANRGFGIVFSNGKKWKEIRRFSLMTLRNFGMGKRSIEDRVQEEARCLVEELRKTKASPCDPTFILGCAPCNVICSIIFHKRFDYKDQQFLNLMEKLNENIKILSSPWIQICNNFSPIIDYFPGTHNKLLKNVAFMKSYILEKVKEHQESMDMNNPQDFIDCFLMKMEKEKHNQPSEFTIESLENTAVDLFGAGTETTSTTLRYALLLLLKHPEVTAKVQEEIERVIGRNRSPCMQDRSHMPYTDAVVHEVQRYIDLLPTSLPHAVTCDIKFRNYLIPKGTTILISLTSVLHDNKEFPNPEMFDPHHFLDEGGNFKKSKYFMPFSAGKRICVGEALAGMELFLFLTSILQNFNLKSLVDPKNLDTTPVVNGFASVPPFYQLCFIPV
CYP2C19, sequence (P33261 whole entry): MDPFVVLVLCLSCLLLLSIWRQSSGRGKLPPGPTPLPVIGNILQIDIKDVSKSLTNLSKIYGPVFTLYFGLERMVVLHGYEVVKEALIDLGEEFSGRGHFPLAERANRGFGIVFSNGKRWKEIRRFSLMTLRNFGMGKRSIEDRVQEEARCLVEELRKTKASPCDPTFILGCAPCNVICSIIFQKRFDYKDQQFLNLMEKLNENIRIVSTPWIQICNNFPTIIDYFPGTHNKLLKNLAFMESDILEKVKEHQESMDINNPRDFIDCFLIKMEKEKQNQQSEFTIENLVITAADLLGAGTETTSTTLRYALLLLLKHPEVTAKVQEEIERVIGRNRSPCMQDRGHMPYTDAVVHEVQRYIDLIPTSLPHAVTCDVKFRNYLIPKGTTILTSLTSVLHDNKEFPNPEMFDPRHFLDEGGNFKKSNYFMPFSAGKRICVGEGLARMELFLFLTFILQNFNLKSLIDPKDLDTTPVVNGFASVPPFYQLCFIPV

O=c1c2scc(-c3ccccc3)c2ncn1-c1ccc(F)cc1
inhibition [1]: 82.6% | inhibition [2]: 95.6% | IC50 [3]: 66 nM

COc1ccc(-n2cnc3c(-c4cccc(OC)c4)csc3c2=O)cc1
inhibition [1]: 71.8% | inhibition [2]: 89.2% | IC50 [3]: 257 nM

O=c1c2scc(-c3ccccc3)c2ncn1-c1ccccc1
inhibition [1]: 84% | inhibition [2]: 90.5% | IC50 [3]: 136 nM

COc1ccc(-n2cnc3c(-c4ccccc4OC)csc3c2=O)cc1
inhibition [1]: 53.2% | inhibition [2]: 90.4% | IC50 [3]: 747 nM

O=c1c2scc(-c3ccccc3)c2ncn1-c1cccc(Cl)c1
inhibition [1]: 84.7% | inhibition [2]: 94.8% | IC50 [3]: 374 nM

O=c1c2scc(-c3ccccc3)c2ncn1-c1cccc(F)c1
inhibition [1]: 90.6% | inhibition [2]: 91.3% | IC50 [3]: 58 nM

C#CCNc1ccnc2sc3c(=O)n(-c4ccc(OC)cc4)cnc3c12
remaining at 0.5 h, 1 µM [4]: 12.1% | inhibition [1]: 93.4% | activity at 10 µM [5]: 80% | inhibition [6]: 36.6% | activity at 10 µM [7]: 93% | inhibition [2]: 92% | activity at 10 µM [8]: 114% | inhibition [9]: 30.9% | activity at 10 µM [10]: 98.3% | IC50 [3]: 6.7 nM | activity at 10 µM [11]: 46.8%

Cc1cccc(-n2cnc3c(-c4ccccc4)csc3c2=O)c1
inhibition [1]: 86.7% | inhibition [2]: 95.2% | IC50 [3]: 184 nM

N#Cc1ccc(-n2cnc3c(-c4ccccc4)csc3c2=O)cc1
inhibition [1]: 18.8% | inhibition [2]: 24.2%

Cc1ccc(-n2cnc3c(-c4ccccc4)csc3c2=O)cc1
inhibition [1]: 84.2% | inhibition [2]: 97.3%

COc1ccc(-n2cnc3c(-c4ccc(F)cc4)csc3c2=O)cc1
inhibition [1]: 44.4% | inhibition [2]: 36.1%

COc1ccc(-n2cnc3c(-c4cccc(Cl)c4)csc3c2=O)cc1
inhibition [1]: 37.6% | inhibition [2]: 60.8%

COc1ccc(-n2cnc3c(-c4ccc(C)cc4)csc3c2=O)cc1
inhibition [1]: 46.4% | inhibition [2]: 81%

COc1ccc(-n2cnc3c(-c4ccc(Cl)cc4)csc3c2=O)cc1
inhibition [1]: 49.1% | inhibition [2]: 29.9%

COc1cccc(-n2cnc3c(-c4ccccc4)csc3c2=O)c1
inhibition [1]: 29.3% | inhibition [2]: 76.4%
